The source made the active and inactive calls. The rule behind the calls is not given here.
How the values were obtained:
[1] = Cytotoxicity against human UACC257 cells assessed as residual growth at 10 uM; format: functional, UACC-257
NCI-H322M = assay: Cytotoxicity against human NCI-H322M cells assessed as residual growth at 10 uM; format: functional
SK-OV-3 = assay: Cytotoxicity against human SKOV3 cells assessed as residual growth at 10 uM; format: functional
U-251 = assay: Cytotoxicity against human U251 cells assessed as residual growth at 10 uM; format: functional
[2] = Cytotoxicity against human Hs578T cells assessed as residual growth at 10 uM; format: functional, Hs-578T
SK-MEL-28 [3] = assay: Cytotoxicity against apoptotic-resistant human SK-MEL-28 cells assessed as cell death at 5 uM after 72 hrs by quantitative videomicroscopy; format: functional, cell-based
Outline: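 SK-MEL-28 cells exposed to 5 µM for 24, 48 and 72 h. Cell cycle was read by flow cytometry with propidium iodide plus TUNEL double staining (APO-Direct kit), in quadruplicate. Videomicroscopy photographed each field every 4 min over 72 h. Global growth is cells at a time point divided by cells at time 0; the treated/control ratio gives GGR. Cell death was judged from morphology. Run twice, in triplicate and in quadruplicate.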

UACC-62 = assay: Cytotoxicity against human UACC62 cells assessed as residual growth at 10 uM; format: functional
SNB-75 = assay: Cytotoxicity against human SNB75 cells assessed as residual growth at 10 uM; format: functional
[4] = Cytotoxicity against human EKVX cells assessed as residual growth at 10 uM; format: functional
SK-MEL-2 = assay: Cytotoxicity against human SK-MEL-2 cells assessed as residual growth at 10 uM; format: functional
MDA-MB-231 = assay: Cytotoxicity against human MDA-MB-231 cells assessed as residual growth at 10 uM; format: functional
HT-29 = assay: Cytotoxicity against human HT-29 cells assessed as residual growth at 10 uM; format: functional
[5] = Cytotoxicity against human OVCAR4 cells assessed as residual growth at 10 uM; format: functional, OVCAR-4
SK-MEL-28 [6] = assay: Cytotoxicity against human SK-MEL-28 cells assessed as residual growth at 10 uM; format: functional
HOP-92 = assay: Cytotoxicity against human HOP92 cells assessed as residual growth at 10 uM; format: functional
A549 [7] = assay: Cytotoxicity against human A549 cells assessed as residual growth at 10 uM; format: functional
NCI-H460 = assay: Cytotoxicity against human NCI-H460 cells assessed as residual growth at 10 uM; format: functional
NHDF = assay: Cytotoxicity against human NHDF cells assessed as growth inhibition after 72 hrs by MTT-based colorimetric assay; format: cell-based
Outline: (§1)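 MTT colorimetric assay, 72 h exposure to the fumarate salt. Read-out is reduction of MTT to formazan by living cells. IC50 is the concentration that reduces the whole cell population by 50%. Six replicates per condition. Where compounds were not tested on every line, apoptosis-sensitive lines were PC3, MCF-7, LoVo and B16F10, and apoptosis-resistant lines were U373, T98G, A549 and SK-MEL-28.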

OVCAR-3 = assay: Cytotoxicity against human OVCAR3 cells assessed as residual growth at 10 uM; format: functional
SK-MEL-28 [8] = assay: Effect on oxygen consumption in human SK-MEL-28 cells at 10 uM by oxygraphic analysis; format: functional, cell-based
Outline: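 Compound added directly at 10 µM to the oxygraph chamber holding SKMEL-28 cells; ROUTINE respiration recorded by Clark-electrode high-resolution respirometry at 37 °C in phenol red-free DMEM with glucose 1 g/L and pyruvate 110 mg/L, with stirring.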

PC-3 = assay: Cytotoxicity against apoptotic-sensitive human PC3 cells assessed as growth inhibition after 72 hrs by MTT-based colorimetric assay; format: functional, cell-based; conditions: Homo sapiens, PC-3, 72 h; outline: as §1
SK-MEL-28 [9] = assay: Effect on mitochondrial morphology in human SK-MEL-28 cells at 5 uM after 24 hrs by MitoTracker Green FM-based fluorescence microscopic analysis; format: functional, cell-based
Outline: (§2)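 SKMEL-28 cells seeded on glass coverslips 48 h before treatment at 5 µM (3 to 48 h); two washes, mitochondria stained with 100 nM MitoTracker Green FM in phenol red-free RPMI for 30 min, rinsed twice, viewed by fluorescence microscopy. Three coverslips per condition.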

MDA-MB-468 = assay: Cytotoxicity against human MDA-MB-468 cells assessed as residual growth at 10 uM; format: functional
[10] = Cytotoxicity against human NCI-ADR-RES cells assessed as residual growth at 10 uM; format: functional
COLO 205 = assay: Cytotoxicity against human COLO205 cells assessed as residual growth at 10 uM; format: functional
T47D = assay: Cytotoxicity against human T47D cells assessed as residual growth at 10 uM; format: functional
RXF 393 = assay: Cytotoxicity against human RXF393 cells assessed as residual growth at 10 uM; format: functional
786-0 = assay: Cytotoxicity against human 786-0 cells assessed as residual growth at 10 uM; format: functional
Malme-3M = assay: Cytotoxicity against human MALME-3M cells assessed as residual growth at 10 uM; format: functional
MOLT-4 = assay: Cytotoxicity against human MOLT4 cells assessed as residual growth at 10 uM; format: functional
A549 [11] = assay: Cytotoxicity against apoptotic-resistant human A549 cells assessed as growth inhibition after 72 hrs by MTT-based colorimetric assay; format: functional, cell-based; conditions: Homo sapiens, A549, 72 h; outline: as §1
T98G = assay: Cytotoxicity against apoptotic-resistant human T98G cells assessed as growth inhibition after 72 hrs by MTT-based colorimetric assay; format: functional, cell-based; conditions: Homo sapiens, T98G, 72 h; outline: as §1
SK-MEL-28 [12] = assay: Induction of ROS production in human SK-MEL-28 cells at 5 uM by DCFH-DA staining-based flow cytometry; format: functional, cell-based; conditions: TDE = time-dependent effect
Outline: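 SKMEL-28 cells exposed to 5 µM over a time course, washed twice, stained 1 h at 37 °C with 20 µM DCFH-DA in phenol red-free RPMI, washed twice, trypsinized; ROS-driven probe oxidation read as fluorescence by flow cytometry. Run once in quadruplicate; mean ± SEM.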

SR = assay: Cytotoxicity against human SR cells assessed as residual growth at 10 uM; format: functional
LoVo = assay: Cytotoxicity against apoptotic-sensitive human LoVo cells assessed as growth inhibition after 72 hrs by MTT-based colorimetric assay; format: functional, cell-based; conditions: Homo sapiens, LoVo, 72 h; outline: as §1
CAKI-1 = assay: Cytotoxicity against human Caki1 cells assessed as residual growth at 10 uM; format: functional
A498 = assay: Cytotoxicity against human A498 cells assessed as residual growth at 10 uM; format: functional
[13] = Cytotoxicity against human OVCAR5 cells assessed as residual growth at 10 uM; format: functional, OVCAR-5
SF-539 = assay: Cytotoxicity against human SF539 cells assessed as residual growth at 10 uM; format: functional
SNB-19 = assay: Cytotoxicity against human SNB19 cells assessed as residual growth at 10 uM; format: functional
NCI-H226 = assay: Cytotoxicity against human NCI-H226 cells assessed as residual growth at 10 uM; format: functional
SK-MEL-28 [14] = assay: Increase in cell size of human SK-MEL-28 cells at 5 uM after 24 hrs by MitoTracker Green FM-based fluorescence microscopic analysis; format: functional; outline: as §2
NCI-H522 = assay: Cytotoxicity against human NCI-H522 cells assessed as residual growth at 10 uM; format: functional

With `C=CCCCCOc1ccccc1-c1cnc(OCCCCC=C)n1C` the Activity [1] was 66.63%, the Activity (NCI-H322M) was 71.99% and the Activity (SK-OV-3) was 74.99%. For the same compound, the Activity (U-251) was 68.59%, the Activity [2] was 66.38% and the Activity (SK-MEL-28 [3]) was “inactive”. The Activity (UACC-62) was 55.73%, the Activity (SNB-75) was 81.88% and the Activity [4] was 85.23%. It also gave an Activity (SK-MEL-2) of 46.08%, an Activity (MDA-MB-231) of 66.46% and an Activity (HT-29) of 18.11%. For the same compound, the Activity [5] was 97.91%, the Activity (SK-MEL-28 [6]) was 73.36% and the Activity (HOP-92) was 75.18%. For the same compound, the Activity (A549 [7]) was 50.25%, the Activity (NCI-H460) was 55.6% and the IC50 (NHDF) was 36 µM. For the same compound, the Activity (OVCAR-3) was 51.28%, the Activity (SK-MEL-28 [8]) was “inactive” and the IC50 (PC-3) was 9 µM. For the same compound, the Activity (SK-MEL-28 [9]) was “inactive”, the Activity (MDA-MB-468) was 25.48% and the Activity [10] was 30.38%. It also gave an Activity (COLO 205) of 46.04%, an Activity (T47D) of 61.88% and an Activity (RXF 393) of 90.54%. For the same compound, the Activity (786-0) was 106.84%, the Activity (Malme-3M) was 62.83% and the Activity (MOLT-4) was 91.38%. The IC50 (A549 [11]) was 7 µM, the IC50 (T98G) was 4 µM and the Activity (SK-MEL-28 [12]) was “tde”. The Activity (SR) was 30.69%, the IC50 (LoVo) was 5 µM and the Activity (CAKI-1) was 54.94%. For the same compound, the Activity (A498) was 51.15%, the Activity [13] was 95.17% and the Activity (SF-539) was 81.04%. For the same compound, the Activity (SNB-19) was 91.08%, the Activity (NCI-H226) was 92.21% and the Activity (SK-MEL-28 [14]) was “Active”. The Activity (NCI-H522) was 12.63%.

From ChEMBL document CHEMBL3091366, “New 5-Aryl-1H-imidazoles display in vitro antitumor activity against apoptosis-resistant cancer models, including melanomas, through mitochondrial targeting” (J Med Chem, 2013)
